Bioassay records as filed in PubChem BioAssay.
ABHD4 inh: inhibitors of mouse ABHD4; 370,000 compounds, 0.54% hits; inhibition, % at 8.92 µM; Q8VD66; AID 720543; purified mABHD4, FP-Rh probe fluorescence polarization;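 active means inhibition exceeding the mean over every tested compound plus 3 SD, cut at about 30% in these data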;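 further: 0% = plate median of compound wells and 100% = S159A mutant with DMSO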
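Doses – 8.92 µM, single dose · Material – wild-type mouse ABHD4 protein · Replication – single well per compound (singlicate) · Measure – percent inhibition of probe binding, normalized to plate controls · Schedule – 45 min compound pre-incubation plus 60 min probe step, 25 °C · Detection – fluorescence polarization with parallel and perpendicular emission, 525/598 nm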
HTRA1 inhibitor: HTRA1 (human) protease inhibition; recombinant HTRA1, FP-rhodamine activity-based probe, fluorescence polarization; inhibition, % at 5.96 µM; 340,000 compounds, 0.5% hits; AID 504803; in the data active means inhibition above about 36%;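 further: 0% = enzyme with DMSO and 100% = wells lacking enzyme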
DAGLB inh: blocks human DAGLB lipase activity. Q8NCG7. HEK293T DAGLB membrane lysate, EnzChek fluorogenic substrate. inhibition, % at 5.17 µM. 340,000 compounds, 0.059% hits. AID 504411; in the data active means inhibition above about 34%;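 further: 0% = enzyme with vehicle and 100% = wells lacking enzyme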
Target sequence (Q8NCG7 whole entry, looked up): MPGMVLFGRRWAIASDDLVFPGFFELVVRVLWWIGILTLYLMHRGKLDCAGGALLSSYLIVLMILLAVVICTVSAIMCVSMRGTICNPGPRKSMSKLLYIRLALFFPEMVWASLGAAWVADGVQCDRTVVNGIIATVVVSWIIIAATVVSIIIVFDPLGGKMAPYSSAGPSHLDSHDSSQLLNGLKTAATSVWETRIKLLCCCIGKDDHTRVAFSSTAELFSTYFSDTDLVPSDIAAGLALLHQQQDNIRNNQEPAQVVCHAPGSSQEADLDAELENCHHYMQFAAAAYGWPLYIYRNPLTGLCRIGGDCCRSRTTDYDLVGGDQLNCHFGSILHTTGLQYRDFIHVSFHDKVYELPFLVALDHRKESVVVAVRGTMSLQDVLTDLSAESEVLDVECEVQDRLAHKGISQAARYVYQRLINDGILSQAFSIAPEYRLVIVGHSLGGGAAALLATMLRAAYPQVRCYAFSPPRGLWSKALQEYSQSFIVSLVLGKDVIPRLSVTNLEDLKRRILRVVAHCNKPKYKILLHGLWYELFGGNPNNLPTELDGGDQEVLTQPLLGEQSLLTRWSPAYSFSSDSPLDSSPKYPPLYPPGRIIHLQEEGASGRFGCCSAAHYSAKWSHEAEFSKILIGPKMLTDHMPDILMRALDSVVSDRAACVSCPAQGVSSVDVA
TCR CD3 inh: inhibitors of human TCR-CD3 interaction. TAMRA-labeled TCR probe fluorescence, biochemical. inhibition, % at 9.4 µM. 360,000 compounds, 0.37% hits;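 further: recombinant mutant TCR 2C K166C tagged with TAMRA read by polarization; 0% = receptor in buffer alone and 100% = receptor with positive control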
SIAE inh: inhibitors of human sialic acid acetylesterase SIAE. Q9HAT2. SIAE FP-Rh probe binding, fluorescence polarization. inhibition, % at 9.66 µM. 370,000 compounds, 0.69% hits. AID 1053197;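 active means inhibition above a cutoff: mean of compounds within the control limits plus 3 SD of those, cut at about 17% in these data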;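 further: 0% = plate median of compound wells and 100% = probe without SIAE protein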
BSA TAMRA ctr: interferes with TAMRA-BSA probe, flagging TCR-CD3 hits; shares compounds with TCR CD3 inh; TAMRA-labeled BSA probe fluorescence counterscreen; inhibition, % at 9.4 µM; 1,200 compounds, 10% hits; AID 652035; in the data active means inhibition above about 23%;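 further: 0% = buffer low control and 100% = reference high control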
TCR-CD3 inh conf: TCR-CD3 interaction inhibition, confirmation. AID 652036. 1,200 compounds, 48% hits. TAMRA-labeled TCR probe fluorescence binding assay. shares compounds with TCR CD3 inh. inhibition, % at 9.4 µM
* marks the source's active call; other numbers are inactive results; · = no result given. Hits are enriched below; roughly 1.5% of the tested compounds scored in any of these assays. Unless noted, no stated cut-off is given here; in the data, active means inhibition above about 19%; inactive means the rest.

SMILES	ABHD4 inh	HTRA1 inhibitor	DAGLB inh	TCR CD3 inh	SIAE inh	BSA TAMRA ctr	TCR-CD3 inh conf
O=C(NNC(=S)NC(=O)c1cccnc1)c1ccc(F)cc1	3.7	4.6	-1.3	23.0*	1.7	-1.7	27.9*
CCCCOCCCNC(=O)C[C@H]1C[C@@]2(C(=O)OC)C(=C[C@H](C(C)(C)C)O[C@@H]2C)N(Cc2ccccc2)C1=O	-1.6	·	·	-0.9	-3.8	·	·
Cc1cc(C)cc(N(CC(=O)Nc2ccc(-c3nc4ccc(C)cc4s3)cc2)S(C)(=O)=O)c1	-9.8	-25.3	-4.2	49.0*	-4.5	18.8	32.4*
CC(C)[C@H](Nc1ccc(C(F)(F)F)cc1[N+](=O)[O-])C(=O)O	-3.0	2.0	4.8	5.6	-3.0	·	·
CN(C)S(=O)(=O)c1cccc(NC(=O)COC(=O)c2cn(-c3ccccc3)nc2-c2ccccc2)c1	-61.3	-78.8	-2.5	30.9*	-99.3	9.6	9.1
CCOC(=O)CCCNC(=O)OCCCN1CCC2(CCC(c3ccccc3)CC2)C1=O (configuration not stated)	-1.8	·	·	·	-1.3	·	·
Cc1cc(NS(=O)(=O)c2ccc(NC(=S)NC(=O)c3cccnc3)cc2)no1	-6.7	7.8	-1.4	46.2*	-1.6	1.6	1.9
Cc1ccc(-c2nc3c4ccccc4ccn3c2Cc2ccccc2C(F)(F)F)cc1	-6.4	·	·	3.1	-7.2	·	·
CCOC(=O)C1CSCCS(=O)(=O)N1Cc1cc(F)ccc1Br (configuration not stated)	4.7	·	·	-4.4	-2.3	·	·
OCc1nc2ccccc2n1CCCc1ccccc1	2.6	1.8	-5.2	-2.6	7.0	·	·
O=C1c2ccccc2C(c2nnnn2-c2ccc3c(c2)OCCO3)N1Cc1ccco1 (configuration not stated)	2.1	·	·	25.2*	15.6	3.5	0.1
COc1ccc(NC(=O)CN2C(=O)C(C)Oc3ccccc32)cc1 (configuration not stated)	5.0	0.9	-1.4	-0.7	-3.5	·	·
Cc1sc2nc(CN3CCOCC3)nc(N3CCC(C(N)=O)CC3)c2c1C	-0.1	2.8	-2.4	-2.1	0.5	·	·
O=C(CNC(=O)c1ccccc1Br)N/N=C\c1cc([N+](=O)[O-])cc(Br)c1O	11.0	10.9	10.4	68.6*	-1.0	-4.8	60.5*
COc1ccc(-c2cn(-c3ccc(Cl)cc3)c3[n+]2CCCCC3)cc1	-2.9	0.3	1.6	33.8*	5.7	-5.9	0.5
O=C(COC(=O)c1ccccn1)Nc1ncc(C(F)(F)F)cc1Cl	3.8	5.8	1.9	-3.5	-5.2	·	·
Cc1cc(=O)oc2c(CN3CCC(C)CC3)c(O)c(Cl)cc12	28.4	11.5	-2.9	24.9*	26.1*	33.3*	35.3*
O=C(C(=O)N1CCC(c2ccccc2)CC1)c1ccc(F)c(F)c1	-12.4	·	·	23.7*	-1.1	3.4	-0.1
O=[n+]1c2c(n([O-])c3cc(F)c(N4CCCC4)cc31)CCC2	9.0	3.9	-5.3	25.4*	-9.2	29.4*	28.4*
NC(=O)[C@H]1CC2(CC(c3cccc(NC(=O)CC(c4ccccc4)c4ccccc4)c3)=NO2)CN1C(=O)CC(c1ccccc1)c1ccccc1 (some centres not stated)	-80.9	-109.9	1.7	22.3*	-70.2	7.8	17.1
c1ccc(-c2nc3ccccc3nc2-c2ccc(CN3CCC4(CC3)CNc3ccccc34)cc2)cc1	10.5	·	·	-1.7	6.6	·	·
CCCCn1c(=O)[nH]c(=O)c2c1nc(-c1ccc(OCCC)c(OCC)c1)n2CCOC	-2.2	-6.3	0.8	3.4	7.9	·	·
CCN(CC)C(=O)C1=C(C)N(CCCN2CCCC2=O)C(=O)C(CC(=O)NCc2cccs2)C1 (configuration not stated)	5.4	4.3	1.3	-0.4	4.2	·	·
O=C(C(=O)N1CCC(CNS(=O)(=O)c2cc(C(F)(F)F)cc(C(F)(F)F)c2)CC1)c1cccs1	-8.6	·	·	-5.5	3.3	·	·
Cc1ccc(S(=O)(=O)N(C)c2ccc(OCC(=O)Nc3nc4ccccc4s3)cc2)cc1	-13.1	-49.0	-2.6	20.7*	-30.6	4.7	0.4
SMILES	ABHD4 inh	HTRA1 inhibitor	DAGLB inh	TCR CD3 inh	SIAE inh	BSA TAMRA ctr	TCR-CD3 inh conf
COC(=O)c1cc(OC)nc(OC)c1	0.5	4.4	0.6	-10.0	-7.0	·	·
COCCNC(=O)c1ccc(N2CC3CC(C2)c2cccc(=O)n2C3)c(NC(=O)c2ccccc2Br)c1 (configuration not stated)	-0.9	-1.3	2.0	49.1*	-2.2	6.6	2.1
Cc1cccc(C)c1NC(=O)CN1C(=O)NC(C)(CCc2ccccc2)C1=O (configuration not stated)	-1.7	1.9	0.2	59.2*	-1.4	3.6	6.4
O=S(=O)(c1ccccc1)N1CCCc2nc(-c3ccc(Br)cc3)ccc21	-0.6	·	·	-5.0	-0.8	·	·
COc1cccc(CNC(=O)c2ccc(S(=O)(=O)N3CCOCC3)cc2)c1	-2.7	-3.1	0.1	-0.1	6.0	·	·
Cc1cccc(NC(=S)NNc2cccc(Cl)c2)c1	7.0	-6.6	-1.8	-2.9	1.3	·	·
O=C1N[C@@H](Cc2ccccc2)C(=O)N2[C@H]1CSCCS2(=O)=O	8.9	·	·	-5.5	-3.5	·	·
O=C(Cc1ccccc1)N/N=C/c1cc(Br)cc(Cl)c1O	5.0	18.2	9.2	29.7*	13.5	-13.8	17.6
NC(=O)c1sc2nc(-c3ccco3)ccc2c1N	24.6	8.5	5.7	20.3*	-0.1	-5.7	2.3
COC(=O)c1cc(O)c(O)c(O)c1	12.2	12.7	2.2	22.1*	7.8	-1.0	20.0*
O=C(NNC(=O)C1CCN(S(=O)(=O)c2c(Cl)cccc2Cl)CC1)c1ccccc1O	7.8	14.8	1.6	31.0*	5.8	-11.1	27.4*
CCOc1ccc(C(=O)CCC(=O)NNC(=O)c2ccccc2O)cc1	7.9	12.0	5.7	28.9*	2.9	-2.7	26.2*
COC(=O)[C@@H]1C[C@@]2(c3ccccc3)c3ccccc3N(S(=O)(=O)c3ccccc3)[C@H]2N1C(=O)CNC/C=C(\C)CCC=C(C)C	17.4	·	·	·	3.9	·	·
COc1ccc(CC(=O)NNC(=S)NC(=O)c2cccnc2)cc1	4.8	4.7	-5.4	26.1*	1.9	-3.4	17.4
Cc1cc(C(=O)O)c(C)o1	1.4	·	·	·	-2.8	·	·
O=C(NNC(=O)OCc1ccccc1)OCc1ccccc1	9.1	3.3	-0.8	111.4*	13.3	-7.7	-3.0
O=C(NNC(=O)C1CCN(S(=O)(=O)c2ccccc2C(F)(F)F)CC1)c1ccccc1O	5.9	10.7	3.4	31.4*	9.4	-7.3	23.2*
C#CCN1c2ccccc2Sc2cccnc21	5.4	7.3	-7.0	47.5*	7.6	2.2	2.0
CCC(c1nnnn1-c1ccc2c(c1)OCCO2)N1CCN(C(=O)C2CCCO2)CC1 (configuration not stated)	7.8	·	·	4.5	2.7	·	·
O=c1c2c(-c3ccc(Cl)cc3)csc2ncn1/N=C/c1cccc([N+](=O)[O-])c1O	7.1	11.5	3.5	30.2*	6.6	-10.5	28.9*
CCC(=O)Nc1ccc(Nc2ccccc2)cc1	-3.4	21.1	0.9	5.8	6.0	·	·
